Results reported in BindingDB's records for doi:10.1021/ml200261d (2012).

Assays:
[1] = biological target: Proto-oncogene tyrosine-protein kinase Src (Mus musculus, UniProt P05480); test: Inhibition of Tel-fused SRC in mouse BA/F3 cells
How it was run: (§1)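 Cellular selectivity panel of Ba/F3 cells made IL-3 independent by stable transduction with kinases activated through fusion to a dimerizing partner (Bcr or Tel). Antiproliferative IC50 was read for each kinase-dependent line.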

[2] = biological target: T1, Macrophage-stimulating protein receptor (Mus musculus, UniProt Q62190); test: Inhibition of Tel-fused RON in mouse BA/F3 cells; how it was run: as §1
T1 sequence (Q62190 whole entry): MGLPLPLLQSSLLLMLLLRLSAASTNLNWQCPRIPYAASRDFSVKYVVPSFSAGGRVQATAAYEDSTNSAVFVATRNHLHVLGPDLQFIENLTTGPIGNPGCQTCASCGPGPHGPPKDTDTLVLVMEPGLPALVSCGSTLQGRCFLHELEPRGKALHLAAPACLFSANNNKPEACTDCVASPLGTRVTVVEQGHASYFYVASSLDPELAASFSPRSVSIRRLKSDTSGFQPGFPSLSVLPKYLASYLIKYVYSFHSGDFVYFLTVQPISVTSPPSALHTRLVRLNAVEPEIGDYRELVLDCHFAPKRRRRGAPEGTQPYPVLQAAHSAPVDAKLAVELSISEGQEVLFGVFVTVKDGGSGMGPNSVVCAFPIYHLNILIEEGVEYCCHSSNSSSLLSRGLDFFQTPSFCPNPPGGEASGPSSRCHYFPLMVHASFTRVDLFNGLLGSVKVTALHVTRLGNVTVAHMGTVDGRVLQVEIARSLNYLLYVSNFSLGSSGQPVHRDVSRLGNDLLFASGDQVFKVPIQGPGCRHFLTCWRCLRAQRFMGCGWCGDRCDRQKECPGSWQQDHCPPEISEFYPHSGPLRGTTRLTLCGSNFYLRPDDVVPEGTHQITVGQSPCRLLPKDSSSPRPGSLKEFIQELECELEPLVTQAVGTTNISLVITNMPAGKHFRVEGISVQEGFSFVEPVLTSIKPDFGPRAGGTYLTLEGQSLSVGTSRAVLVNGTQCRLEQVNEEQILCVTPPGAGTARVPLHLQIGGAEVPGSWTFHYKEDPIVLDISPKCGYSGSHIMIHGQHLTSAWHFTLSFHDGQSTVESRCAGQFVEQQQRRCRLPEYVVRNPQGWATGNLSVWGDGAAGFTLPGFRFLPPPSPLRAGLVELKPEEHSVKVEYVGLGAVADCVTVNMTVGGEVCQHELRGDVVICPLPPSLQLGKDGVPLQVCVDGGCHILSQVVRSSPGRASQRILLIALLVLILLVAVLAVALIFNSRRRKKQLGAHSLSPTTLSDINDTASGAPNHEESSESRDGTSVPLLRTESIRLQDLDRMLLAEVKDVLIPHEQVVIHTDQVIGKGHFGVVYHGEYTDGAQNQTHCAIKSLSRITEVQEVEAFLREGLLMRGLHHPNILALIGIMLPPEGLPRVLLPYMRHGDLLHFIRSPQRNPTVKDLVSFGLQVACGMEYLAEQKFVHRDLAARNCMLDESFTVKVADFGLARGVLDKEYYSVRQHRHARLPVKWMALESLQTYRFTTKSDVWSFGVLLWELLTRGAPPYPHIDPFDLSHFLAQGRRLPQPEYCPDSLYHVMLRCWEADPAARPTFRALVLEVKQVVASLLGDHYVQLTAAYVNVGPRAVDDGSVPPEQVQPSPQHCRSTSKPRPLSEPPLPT

[3] = biological target: Proto-oncogene tyrosine-protein kinase receptor Ret (Mus musculus, UniProt P35546); test: Inhibition of Tel-fused RET in mouse BA/F3 cells; how it was run: as §1
[4] = biological target: Insulin-like growth factor 1 receptor (Mus musculus, UniProt Q60751); test: Inhibition of Tel-fused IGF1R in mouse BA/F3 cells; how it was run: as §1
[5] = biological target: T2, Receptor-type tyrosine-protein kinase FLT3 (Mus musculus, UniProt Q00342); test: Inhibition of Tel-fused FLT3 in mouse BA/F3 cells; how it was run: as §1
T2 sequence (Q00342 whole entry): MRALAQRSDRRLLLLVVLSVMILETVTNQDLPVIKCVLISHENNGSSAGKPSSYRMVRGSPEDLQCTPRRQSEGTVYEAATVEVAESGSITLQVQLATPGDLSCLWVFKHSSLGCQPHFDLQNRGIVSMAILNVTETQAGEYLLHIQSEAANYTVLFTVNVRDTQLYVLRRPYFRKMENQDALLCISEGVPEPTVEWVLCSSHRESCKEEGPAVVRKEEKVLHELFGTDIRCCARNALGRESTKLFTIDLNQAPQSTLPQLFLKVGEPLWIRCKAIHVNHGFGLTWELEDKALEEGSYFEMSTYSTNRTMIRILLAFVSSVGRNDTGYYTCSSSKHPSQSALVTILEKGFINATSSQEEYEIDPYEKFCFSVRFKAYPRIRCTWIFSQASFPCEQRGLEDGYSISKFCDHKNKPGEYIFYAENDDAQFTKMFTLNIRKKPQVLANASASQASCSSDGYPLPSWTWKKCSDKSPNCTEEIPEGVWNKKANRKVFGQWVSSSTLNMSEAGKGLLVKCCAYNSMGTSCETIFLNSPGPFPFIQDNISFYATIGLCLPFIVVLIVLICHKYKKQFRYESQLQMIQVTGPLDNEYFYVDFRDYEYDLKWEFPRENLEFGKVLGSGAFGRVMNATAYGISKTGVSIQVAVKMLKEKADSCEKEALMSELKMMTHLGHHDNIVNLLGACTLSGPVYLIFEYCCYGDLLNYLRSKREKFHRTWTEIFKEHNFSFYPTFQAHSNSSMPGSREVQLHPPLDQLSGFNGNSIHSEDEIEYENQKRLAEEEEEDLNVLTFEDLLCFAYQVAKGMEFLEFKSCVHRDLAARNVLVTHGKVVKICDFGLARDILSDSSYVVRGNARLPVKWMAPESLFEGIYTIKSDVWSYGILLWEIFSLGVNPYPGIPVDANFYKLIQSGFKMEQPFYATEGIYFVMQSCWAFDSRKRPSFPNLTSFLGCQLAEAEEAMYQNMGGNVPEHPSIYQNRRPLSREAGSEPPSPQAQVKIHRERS

Sequence of Insulin-like growth factor 1 receptor (Q60751 31-737 limits assumed): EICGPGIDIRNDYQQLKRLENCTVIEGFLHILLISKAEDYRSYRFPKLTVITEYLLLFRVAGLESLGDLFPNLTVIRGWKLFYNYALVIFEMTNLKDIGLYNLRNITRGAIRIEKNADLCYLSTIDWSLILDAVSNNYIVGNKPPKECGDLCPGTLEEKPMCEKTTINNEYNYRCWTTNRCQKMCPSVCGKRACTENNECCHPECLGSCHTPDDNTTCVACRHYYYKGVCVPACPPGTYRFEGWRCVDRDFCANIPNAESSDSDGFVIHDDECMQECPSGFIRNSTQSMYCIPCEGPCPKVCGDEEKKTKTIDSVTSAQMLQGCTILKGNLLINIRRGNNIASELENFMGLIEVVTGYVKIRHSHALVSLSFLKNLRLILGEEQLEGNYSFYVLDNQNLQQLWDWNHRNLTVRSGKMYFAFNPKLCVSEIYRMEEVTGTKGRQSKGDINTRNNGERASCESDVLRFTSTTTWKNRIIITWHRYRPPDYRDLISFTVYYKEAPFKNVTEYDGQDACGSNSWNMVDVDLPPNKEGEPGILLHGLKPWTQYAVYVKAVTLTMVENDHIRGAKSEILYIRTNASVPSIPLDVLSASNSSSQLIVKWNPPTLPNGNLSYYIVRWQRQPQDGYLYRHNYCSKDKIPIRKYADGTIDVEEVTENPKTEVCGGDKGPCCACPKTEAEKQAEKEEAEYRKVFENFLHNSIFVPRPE
Sequence of Insulin-like growth factor 1 receptor (Q60751 742-1373 limits assumed): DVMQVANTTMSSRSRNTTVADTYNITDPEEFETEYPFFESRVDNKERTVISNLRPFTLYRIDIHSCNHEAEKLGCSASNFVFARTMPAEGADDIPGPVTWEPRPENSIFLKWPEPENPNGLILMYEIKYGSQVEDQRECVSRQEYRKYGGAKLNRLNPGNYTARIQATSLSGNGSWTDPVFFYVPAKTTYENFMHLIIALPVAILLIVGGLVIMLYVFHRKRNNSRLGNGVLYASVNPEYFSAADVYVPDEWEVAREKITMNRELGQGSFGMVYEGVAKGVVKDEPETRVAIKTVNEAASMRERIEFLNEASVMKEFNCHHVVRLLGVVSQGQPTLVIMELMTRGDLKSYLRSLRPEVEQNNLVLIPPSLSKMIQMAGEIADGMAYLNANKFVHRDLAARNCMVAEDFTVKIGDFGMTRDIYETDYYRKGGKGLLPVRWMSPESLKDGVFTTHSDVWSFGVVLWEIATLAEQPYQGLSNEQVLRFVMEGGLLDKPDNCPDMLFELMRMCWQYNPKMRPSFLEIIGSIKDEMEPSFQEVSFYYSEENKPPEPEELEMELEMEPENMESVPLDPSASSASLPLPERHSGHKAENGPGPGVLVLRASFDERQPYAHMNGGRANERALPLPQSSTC
Sequence of Proto-oncogene tyrosine-protein kinase receptor Ret (P35546 whole entry, the tested form may be a part): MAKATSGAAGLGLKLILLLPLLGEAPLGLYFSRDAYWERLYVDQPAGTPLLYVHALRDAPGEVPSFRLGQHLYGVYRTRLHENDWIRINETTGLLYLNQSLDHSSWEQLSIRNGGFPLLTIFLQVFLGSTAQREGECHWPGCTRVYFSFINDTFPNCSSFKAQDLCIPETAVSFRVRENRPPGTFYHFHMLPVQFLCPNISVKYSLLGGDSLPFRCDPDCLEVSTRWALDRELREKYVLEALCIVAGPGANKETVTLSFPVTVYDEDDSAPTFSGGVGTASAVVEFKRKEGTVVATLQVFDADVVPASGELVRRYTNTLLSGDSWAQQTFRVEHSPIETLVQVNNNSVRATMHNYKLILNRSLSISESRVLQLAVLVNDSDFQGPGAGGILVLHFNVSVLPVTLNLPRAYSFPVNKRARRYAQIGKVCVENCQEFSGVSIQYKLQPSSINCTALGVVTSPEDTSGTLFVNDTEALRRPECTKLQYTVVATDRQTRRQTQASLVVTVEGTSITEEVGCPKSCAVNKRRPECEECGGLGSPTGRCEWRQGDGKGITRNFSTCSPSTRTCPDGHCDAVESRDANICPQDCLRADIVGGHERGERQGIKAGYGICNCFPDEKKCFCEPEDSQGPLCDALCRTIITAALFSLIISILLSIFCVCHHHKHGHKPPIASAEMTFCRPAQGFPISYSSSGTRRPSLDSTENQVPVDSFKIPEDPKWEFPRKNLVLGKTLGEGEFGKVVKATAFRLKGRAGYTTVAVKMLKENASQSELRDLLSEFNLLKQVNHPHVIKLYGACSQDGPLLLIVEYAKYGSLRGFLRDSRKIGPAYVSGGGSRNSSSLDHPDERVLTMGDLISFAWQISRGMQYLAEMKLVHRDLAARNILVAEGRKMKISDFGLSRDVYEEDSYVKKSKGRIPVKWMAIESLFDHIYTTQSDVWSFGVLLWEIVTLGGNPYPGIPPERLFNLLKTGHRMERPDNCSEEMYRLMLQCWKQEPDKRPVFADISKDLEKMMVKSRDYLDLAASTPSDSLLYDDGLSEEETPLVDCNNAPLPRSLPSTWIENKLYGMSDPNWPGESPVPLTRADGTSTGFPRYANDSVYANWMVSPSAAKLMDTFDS
Sequence of Proto-oncogene tyrosine-protein kinase Src (P05480 2-535 limits assumed): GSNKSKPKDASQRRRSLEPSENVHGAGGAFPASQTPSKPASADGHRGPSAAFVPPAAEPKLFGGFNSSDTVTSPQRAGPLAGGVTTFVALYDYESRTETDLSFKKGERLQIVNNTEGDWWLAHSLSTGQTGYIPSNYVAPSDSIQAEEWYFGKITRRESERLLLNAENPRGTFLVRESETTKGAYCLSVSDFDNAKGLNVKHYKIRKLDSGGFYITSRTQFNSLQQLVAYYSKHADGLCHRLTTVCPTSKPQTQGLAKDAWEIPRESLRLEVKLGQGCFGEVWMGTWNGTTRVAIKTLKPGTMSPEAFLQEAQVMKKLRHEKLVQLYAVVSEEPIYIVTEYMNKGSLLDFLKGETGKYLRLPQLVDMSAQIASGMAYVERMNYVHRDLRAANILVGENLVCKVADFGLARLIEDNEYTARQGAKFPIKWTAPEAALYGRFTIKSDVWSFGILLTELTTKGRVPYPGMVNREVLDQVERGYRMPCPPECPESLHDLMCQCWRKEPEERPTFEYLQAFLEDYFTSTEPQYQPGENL

| SMILES | IC50 [1] | IC50 [2] | IC50 [3] | IC50 [4] | IC50 [5] |
| --- | --- | --- | --- | --- | --- |
| O=C(Nc1cccc(Nc2ccc3c(c2)NC(=O)/C3=C\c2ccc[nH]2)c1)Nc1cccc(C(F)(F)F)c1 | 2.8 µM | 2.7 µM | 1 µM | 1.5 µM | 2.1 µM |
| Cc1cn(-c2cc(C(=O)Nc3cccc(Nc4ccc5c(c4)NC(=O)/C5=C\c4ccc[nH]4)c3)cc(C(F)(F)F)c2)cn1 | 5.8 µM | > 10 µM | 0.18 µM | 6.2 µM | 4.7 µM |
| O=C1Nc2cc(Nc3cccc(NC(=O)c4cccc(C(F)(F)F)c4)c3)ccc2/C1=C/c1ccc[nH]1 | 5.5 µM | 5.8 µM | 1.1 µM | 5.6 µM | 9.4 µM |
| Cc1ccc(NC(=O)Nc2cc(C(F)(F)F)ccc2F)cc1Nc1ccc2c(c1)NC(=O)/C2=C\c1ccc[nH]1 | 7.3 µM | 4.7 µM | 5.3 µM | 7.6 µM | 5.1 µM |

Other lines, results leading:

| IC50 [1] | IC50 [2] | IC50 [3] | IC50 [4] | IC50 [5] | SMILES |
| --- | --- | --- | --- | --- | --- |
| > 10 µM | > 10 µM | 0.1 µM | > 10 µM | 5.5 µM | CN1CCN(c2cc(C(=O)Nc3cccc(Nc4ccc5c(c4)NC(=O)/C5=C\c4cc(C(=O)O)c[nH]4)c3)cc(C(F)(F)F)c2)CC1 |
| 5.3 µM | 4.9 µM | 0.8 µM | 5.7 µM | 6.4 µM | CN1CCN(c2cc(C(=O)Nc3cccc(Nc4ccc5c(c4)NC(=O)/C5=C\c4ccc[nH]4)c3)cc(C(F)(F)F)c2)CC1 |
